# Calls of active or inactive are those of the source. The calls are words filed in the database; no cut-off is given here.
# How the values were obtained:
# Histamine H1 receptor [1] = target: T1, Histamine H1 receptor (Homo sapiens, UniProt P35367); test: Antagonist activity at human recombinant histamine H1 receptor expressed in intact CHO cells assessed as inhibition of histamine-induced cellular calcium mobilization at 100 nM incubated for 30 mins measured after washout followed by repeat histamine challenge at intervals of 90 and 270 mins by FLIPR assay; type: functional, cell-based
# T1 sequence (P35367 whole entry): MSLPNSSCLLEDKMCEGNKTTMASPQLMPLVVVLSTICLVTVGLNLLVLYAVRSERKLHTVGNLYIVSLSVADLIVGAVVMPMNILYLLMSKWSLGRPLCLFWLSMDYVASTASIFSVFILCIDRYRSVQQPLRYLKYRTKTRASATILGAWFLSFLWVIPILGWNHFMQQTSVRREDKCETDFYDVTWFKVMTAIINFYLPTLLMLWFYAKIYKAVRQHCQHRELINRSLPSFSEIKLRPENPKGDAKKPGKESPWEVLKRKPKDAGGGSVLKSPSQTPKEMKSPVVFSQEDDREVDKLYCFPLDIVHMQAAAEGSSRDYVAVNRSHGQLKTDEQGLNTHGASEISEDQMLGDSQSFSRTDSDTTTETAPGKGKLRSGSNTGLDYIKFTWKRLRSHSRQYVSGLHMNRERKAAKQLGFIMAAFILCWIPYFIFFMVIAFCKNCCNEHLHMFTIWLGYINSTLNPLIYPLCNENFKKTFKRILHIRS
# [2] = target: T2, Alpha-1A adrenergic receptor (Homo sapiens, UniProt P35348); test: Binding affinity to human adrenergic alpha1A receptor expressed in rat intact fibroblasts
# T2 sequence (P35348 whole entry): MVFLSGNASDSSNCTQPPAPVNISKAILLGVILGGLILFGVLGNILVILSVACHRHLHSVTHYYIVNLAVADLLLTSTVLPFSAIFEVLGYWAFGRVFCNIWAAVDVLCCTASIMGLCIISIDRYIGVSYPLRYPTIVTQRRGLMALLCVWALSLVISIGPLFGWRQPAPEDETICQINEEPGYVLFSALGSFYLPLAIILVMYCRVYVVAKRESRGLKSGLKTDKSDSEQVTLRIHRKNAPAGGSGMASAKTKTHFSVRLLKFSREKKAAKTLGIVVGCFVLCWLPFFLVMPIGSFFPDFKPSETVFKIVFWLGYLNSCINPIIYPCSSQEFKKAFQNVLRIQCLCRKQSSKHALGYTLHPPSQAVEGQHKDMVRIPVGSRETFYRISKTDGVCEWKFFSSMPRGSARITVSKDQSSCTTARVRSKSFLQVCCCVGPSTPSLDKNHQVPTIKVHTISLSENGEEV
# Histamine H3 receptor = Histamine H3 receptor (Homo sapiens, UniProt Q9Y5N1); test: Antagonist activity at human recombinant histamine H3 receptor expressed in CHO cells assessed as inhibition of histamine-induced GTP-gammaS binding; type: functional, cell-based
# Chain of Histamine H3 receptor (Q9Y5N1 whole entry): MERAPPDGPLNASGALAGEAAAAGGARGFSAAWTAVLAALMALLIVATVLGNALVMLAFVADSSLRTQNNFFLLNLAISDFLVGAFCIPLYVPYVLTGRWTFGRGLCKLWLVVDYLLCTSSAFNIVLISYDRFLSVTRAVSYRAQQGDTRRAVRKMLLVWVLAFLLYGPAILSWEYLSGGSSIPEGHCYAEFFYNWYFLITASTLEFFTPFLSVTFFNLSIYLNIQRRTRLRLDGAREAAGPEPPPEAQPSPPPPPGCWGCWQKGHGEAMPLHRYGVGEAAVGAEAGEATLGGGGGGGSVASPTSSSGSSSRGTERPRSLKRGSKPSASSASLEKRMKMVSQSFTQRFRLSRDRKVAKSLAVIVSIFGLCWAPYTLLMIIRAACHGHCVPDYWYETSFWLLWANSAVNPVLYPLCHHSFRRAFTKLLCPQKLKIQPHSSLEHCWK
# In short: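 Membranes from CHO cells transfected with cloned human H3 receptor; reduction of histamine-stimulated GTPγS binding, detected by scintillation proximity.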
# [3] = target: T3, Alpha-1B adrenergic receptor (Homo sapiens, UniProt P35368); test: Binding affinity to human adrenergic Alpha-1B receptor expressed in rat intact fibroblasts
# T3 sequence (P35368 whole entry): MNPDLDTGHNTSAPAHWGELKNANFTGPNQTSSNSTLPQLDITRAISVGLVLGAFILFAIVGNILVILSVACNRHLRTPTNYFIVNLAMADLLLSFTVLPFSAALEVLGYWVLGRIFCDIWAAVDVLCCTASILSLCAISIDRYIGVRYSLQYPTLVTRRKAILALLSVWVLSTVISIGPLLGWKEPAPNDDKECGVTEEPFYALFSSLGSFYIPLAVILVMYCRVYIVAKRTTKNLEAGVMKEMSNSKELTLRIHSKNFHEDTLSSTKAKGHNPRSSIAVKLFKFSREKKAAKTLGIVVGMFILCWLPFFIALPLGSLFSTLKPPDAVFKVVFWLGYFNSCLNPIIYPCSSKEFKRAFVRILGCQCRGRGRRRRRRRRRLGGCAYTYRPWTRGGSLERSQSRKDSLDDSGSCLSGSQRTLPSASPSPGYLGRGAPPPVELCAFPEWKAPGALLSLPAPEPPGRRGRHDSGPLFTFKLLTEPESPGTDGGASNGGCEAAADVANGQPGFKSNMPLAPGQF
# In short: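 Plate-based calcium imaging in intact Rat1 fibroblasts expressing the human α1B adrenoceptor.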
# Histamine H1 receptor [4] = target: T1, Histamine H1 receptor; test: Antagonist activity at human recombinant histamine H1 receptor expressed in intact CHO cells assessed as inhibition of histamine-induced cellular calcium mobilization by FLIPR assay; type: functional, cell-based
# In short: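 Human recombinant H1 receptor in intact CHO cells; inhibition of agonist-induced calcium mobilization read with Fluo-4AM in FLIPR. EC50 came from a four-parameter logistic fit, and pA2 = log(DR−1) − log[B], where DR is the EC50 ratio versus control.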
# Histamine H1 receptor [5] = target: T1, Histamine H1 receptor; test: Antagonist activity at human recombinant histamine H1 receptor expressed in intact CHO cells assessed as inhibition of histamine-induced cellular calcium mobilization at 100 nM after 30 mins by FLIPR assay; type: functional, cell-based; conditions: read-out: pA2 (converted)
# In short: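 Intact CHO cells expressing recombinant human H1; Fluo-4AM calcium dye read on FLIPR. Histamine concentration-response curves run without or with antagonist at a single 100 nM, 30 min incubation. EC50 from four-parameter logistic fit; pA2 = log(DR-1) - log[B], DR being EC50 with antagonist over control EC50.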
# Histamine H4 receptor = Histamine H4 receptor (Homo sapiens, UniProt Q9H3N8); test: Binding affinity to human histamine H4 receptor
# Chain of Histamine H4 receptor (Q9H3N8 whole entry): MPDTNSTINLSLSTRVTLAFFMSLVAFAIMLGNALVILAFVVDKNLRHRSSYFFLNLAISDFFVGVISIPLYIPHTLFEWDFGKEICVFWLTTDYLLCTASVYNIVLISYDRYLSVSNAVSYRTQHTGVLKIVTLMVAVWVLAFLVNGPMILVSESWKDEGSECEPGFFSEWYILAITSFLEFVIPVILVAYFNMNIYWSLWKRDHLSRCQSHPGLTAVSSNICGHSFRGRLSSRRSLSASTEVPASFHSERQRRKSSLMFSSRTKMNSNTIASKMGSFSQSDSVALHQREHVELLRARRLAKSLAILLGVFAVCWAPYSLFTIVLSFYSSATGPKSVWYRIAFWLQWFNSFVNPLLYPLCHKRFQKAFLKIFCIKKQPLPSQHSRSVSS
# [6] = Clearance in Beagle dog at 3 mg/kg, po and 1 mg/kg, iv; type: ADME, organism-based, Canis lupus familiaris; conditions: in vivo
# In short: (§1)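 Male Beagle dogs (n = 3) dosed 3.0 mg/kg po and 1.0 mg/kg iv. Clearance, Vss, t1/2 and F are given with ranges, and clearance as % of liver blood flow. Unchanged drug excreted in urine was measured over 24 h.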
# Liver = test: Metabolic stability in dog liver microsomes; type: ADME, Canis lupus familiaris, Microsome
# [7] = Ratio of drug level in brain to blood in CD rat at 1 mg/kg, iv; type: ADME, organism-based; parameters: dose 1 mg/kg, route intravenous; conditions: read-out: BBR
# Cytochrome P450 2C9 = Cytochrome P450 2C9 (Homo sapiens, UniProt P11712); test: Inhibition of CYP2C9; type: ADME
# Chain of Cytochrome P450 2C9 (P11712 whole entry): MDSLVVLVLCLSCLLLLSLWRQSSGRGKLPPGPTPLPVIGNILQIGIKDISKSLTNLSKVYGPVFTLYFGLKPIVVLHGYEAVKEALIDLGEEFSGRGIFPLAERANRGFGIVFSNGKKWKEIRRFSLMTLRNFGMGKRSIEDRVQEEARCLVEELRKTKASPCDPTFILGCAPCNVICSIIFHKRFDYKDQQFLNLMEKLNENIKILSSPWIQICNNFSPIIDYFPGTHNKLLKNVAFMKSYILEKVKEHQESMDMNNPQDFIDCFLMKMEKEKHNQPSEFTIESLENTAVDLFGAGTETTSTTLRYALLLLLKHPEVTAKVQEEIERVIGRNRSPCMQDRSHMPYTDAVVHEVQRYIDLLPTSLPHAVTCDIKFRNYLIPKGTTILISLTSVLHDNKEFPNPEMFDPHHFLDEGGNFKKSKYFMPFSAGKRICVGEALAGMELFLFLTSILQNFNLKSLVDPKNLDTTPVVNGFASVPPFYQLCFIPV
# Cytochrome P450 3A4 = Cytochrome P450 3A4 (Homo sapiens, UniProt P08684); test: Inhibition of CYP3A4; type: ADME
# Chain of Cytochrome P450 3A4 (P08684 whole entry): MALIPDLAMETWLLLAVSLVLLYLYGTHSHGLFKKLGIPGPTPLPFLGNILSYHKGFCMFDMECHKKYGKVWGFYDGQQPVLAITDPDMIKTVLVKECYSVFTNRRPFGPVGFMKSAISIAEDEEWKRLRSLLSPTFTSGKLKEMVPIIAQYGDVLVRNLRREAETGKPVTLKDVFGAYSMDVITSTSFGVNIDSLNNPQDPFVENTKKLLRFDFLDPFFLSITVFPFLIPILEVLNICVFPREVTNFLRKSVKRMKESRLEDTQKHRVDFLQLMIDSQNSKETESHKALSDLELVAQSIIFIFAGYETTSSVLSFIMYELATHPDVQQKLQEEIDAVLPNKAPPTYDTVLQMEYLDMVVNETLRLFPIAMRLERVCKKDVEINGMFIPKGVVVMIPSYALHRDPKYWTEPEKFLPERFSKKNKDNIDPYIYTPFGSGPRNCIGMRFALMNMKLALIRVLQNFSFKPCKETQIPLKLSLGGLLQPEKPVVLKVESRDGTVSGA
# [8] = target: T4, Voltage-gated inwardly rectifying potassium channel KCNH2 (Homo sapiens, UniProt Q12809); test: Displacement of labeled dofetilide human ERG
# T4 sequence (Q12809 whole entry): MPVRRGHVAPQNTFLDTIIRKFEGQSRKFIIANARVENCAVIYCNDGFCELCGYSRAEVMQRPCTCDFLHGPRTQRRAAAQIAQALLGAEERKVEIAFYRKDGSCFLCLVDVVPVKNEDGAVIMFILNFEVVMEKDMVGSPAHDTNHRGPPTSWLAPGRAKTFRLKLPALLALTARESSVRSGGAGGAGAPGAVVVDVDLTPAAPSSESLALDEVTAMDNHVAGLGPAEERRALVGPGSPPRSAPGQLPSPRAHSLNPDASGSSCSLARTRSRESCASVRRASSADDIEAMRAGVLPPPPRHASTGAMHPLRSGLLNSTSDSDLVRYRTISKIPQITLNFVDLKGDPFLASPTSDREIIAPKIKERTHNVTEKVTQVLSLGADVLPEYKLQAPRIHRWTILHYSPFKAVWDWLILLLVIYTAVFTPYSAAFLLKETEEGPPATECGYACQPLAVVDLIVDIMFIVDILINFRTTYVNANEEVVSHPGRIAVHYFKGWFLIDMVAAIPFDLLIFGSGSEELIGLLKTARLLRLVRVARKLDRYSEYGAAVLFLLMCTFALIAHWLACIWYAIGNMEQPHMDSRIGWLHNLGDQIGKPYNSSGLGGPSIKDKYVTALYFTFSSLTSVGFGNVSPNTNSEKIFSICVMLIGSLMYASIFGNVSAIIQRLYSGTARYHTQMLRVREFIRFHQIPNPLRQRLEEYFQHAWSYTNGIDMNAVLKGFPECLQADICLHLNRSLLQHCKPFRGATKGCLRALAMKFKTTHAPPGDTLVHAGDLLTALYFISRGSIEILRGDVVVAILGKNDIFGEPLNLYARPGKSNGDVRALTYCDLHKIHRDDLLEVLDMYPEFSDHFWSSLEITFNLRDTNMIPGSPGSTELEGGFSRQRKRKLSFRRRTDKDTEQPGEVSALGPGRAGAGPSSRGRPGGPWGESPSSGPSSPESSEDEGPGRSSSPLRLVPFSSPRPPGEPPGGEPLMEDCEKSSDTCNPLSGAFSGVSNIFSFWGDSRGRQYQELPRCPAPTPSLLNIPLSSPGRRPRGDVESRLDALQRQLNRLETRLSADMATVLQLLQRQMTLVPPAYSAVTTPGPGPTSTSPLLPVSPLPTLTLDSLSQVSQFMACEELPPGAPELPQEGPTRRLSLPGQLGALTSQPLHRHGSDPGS
# Histamine H2 receptor = Histamine H2 receptor (Homo sapiens, UniProt P25021); test: Binding affinity to human histamine H2 receptor
# Chain of Histamine H2 receptor (P25021 whole entry): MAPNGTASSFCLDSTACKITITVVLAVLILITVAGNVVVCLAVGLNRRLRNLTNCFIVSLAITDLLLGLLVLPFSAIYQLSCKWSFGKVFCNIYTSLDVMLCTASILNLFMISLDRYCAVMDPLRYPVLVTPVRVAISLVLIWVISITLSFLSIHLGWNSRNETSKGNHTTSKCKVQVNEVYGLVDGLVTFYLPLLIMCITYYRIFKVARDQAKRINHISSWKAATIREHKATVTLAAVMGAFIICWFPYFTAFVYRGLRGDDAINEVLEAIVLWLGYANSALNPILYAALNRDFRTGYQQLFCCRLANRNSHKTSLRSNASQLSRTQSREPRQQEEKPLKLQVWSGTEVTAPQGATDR
# [9] = Clearance in CD rat at 3 mg/kg, po and 1 mg/kg, iv; type: ADME, organism-based; conditions: in vivo
# In short: (§2)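 Male CD rats dosed 3.0 mg/kg po and 1.0 mg/kg iv, groups of 3 or 7 animals. Clearance, Vss, t1/2 and F are reported with ranges, and clearance is also expressed as % of liver blood flow.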
# Hepatocyte = test: Metabolic stability in human hepatocytes; type: ADME, cell-based
# [10] = Half life in Beagle dog at 3 mg/kg, po and 1 mg/kg, iv; type: ADME, organism-based, Canis lupus familiaris; conditions: in vivo; in short: as §1
# [11] = Volume of distribution at steady state in Beagle dog at 3 mg/kg, po and 1 mg/kg, iv; type: ADME, organism-based, Canis lupus familiaris; conditions: in vivo, read-out: Vdss; in short: as §1
# [12] = Unchanged drug level in Beagle dog urine at 3 mg/kg, po and 1 mg/kg, iv after 24 hrs; type: ADME, organism-based, Canis lupus familiaris; conditions: read-out: Activity; in short: as §1
# Heart = test: Cardiotoxicity in rabbit heart assessed as induction of QT interval prolongation; type: toxicity, tissue-based, Oryctolagus cuniculus
# Cytochrome P450 1A2 = target: T5, Cytochrome P450 1A2 (Homo sapiens, UniProt P05177); test: Inhibition of CYP1A2; type: ADME
# T5 sequence (P05177 whole entry): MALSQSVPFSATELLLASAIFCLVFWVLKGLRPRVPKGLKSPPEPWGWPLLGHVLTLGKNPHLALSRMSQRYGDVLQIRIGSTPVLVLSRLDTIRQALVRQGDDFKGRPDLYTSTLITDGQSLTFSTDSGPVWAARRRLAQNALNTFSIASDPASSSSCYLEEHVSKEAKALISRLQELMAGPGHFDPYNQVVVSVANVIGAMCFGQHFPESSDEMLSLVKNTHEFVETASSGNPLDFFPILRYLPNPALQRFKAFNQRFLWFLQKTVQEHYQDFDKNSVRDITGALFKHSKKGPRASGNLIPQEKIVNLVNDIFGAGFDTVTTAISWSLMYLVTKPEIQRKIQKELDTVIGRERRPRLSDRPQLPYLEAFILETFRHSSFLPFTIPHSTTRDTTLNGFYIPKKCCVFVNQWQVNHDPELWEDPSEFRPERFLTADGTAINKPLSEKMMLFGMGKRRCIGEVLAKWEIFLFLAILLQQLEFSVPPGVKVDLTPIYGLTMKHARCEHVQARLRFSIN
# Cytochrome P450 2D6 = Cytochrome P450 2D6 (Homo sapiens, UniProt P10635); test: Inhibition of CYP2D6; type: ADME
# Chain of Cytochrome P450 2D6 (P10635 whole entry): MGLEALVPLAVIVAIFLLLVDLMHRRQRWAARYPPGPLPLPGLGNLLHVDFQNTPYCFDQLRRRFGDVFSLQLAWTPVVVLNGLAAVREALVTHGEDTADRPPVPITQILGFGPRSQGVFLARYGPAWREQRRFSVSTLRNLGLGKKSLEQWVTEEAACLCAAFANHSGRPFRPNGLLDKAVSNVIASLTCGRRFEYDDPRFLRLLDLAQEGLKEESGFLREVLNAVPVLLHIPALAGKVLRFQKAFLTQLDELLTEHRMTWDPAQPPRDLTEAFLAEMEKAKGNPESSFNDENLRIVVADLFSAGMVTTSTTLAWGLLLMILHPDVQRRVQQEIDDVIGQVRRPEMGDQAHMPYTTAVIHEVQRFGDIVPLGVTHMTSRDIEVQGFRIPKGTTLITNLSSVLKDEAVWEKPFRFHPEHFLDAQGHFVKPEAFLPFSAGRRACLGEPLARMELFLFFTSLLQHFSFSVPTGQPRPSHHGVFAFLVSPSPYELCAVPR
# Cytochrome P450 2C19 = Cytochrome P450 2C19 (Homo sapiens, UniProt P33261); test: Inhibition of CYP2C19; type: ADME
# Chain of Cytochrome P450 2C19 (P33261 whole entry): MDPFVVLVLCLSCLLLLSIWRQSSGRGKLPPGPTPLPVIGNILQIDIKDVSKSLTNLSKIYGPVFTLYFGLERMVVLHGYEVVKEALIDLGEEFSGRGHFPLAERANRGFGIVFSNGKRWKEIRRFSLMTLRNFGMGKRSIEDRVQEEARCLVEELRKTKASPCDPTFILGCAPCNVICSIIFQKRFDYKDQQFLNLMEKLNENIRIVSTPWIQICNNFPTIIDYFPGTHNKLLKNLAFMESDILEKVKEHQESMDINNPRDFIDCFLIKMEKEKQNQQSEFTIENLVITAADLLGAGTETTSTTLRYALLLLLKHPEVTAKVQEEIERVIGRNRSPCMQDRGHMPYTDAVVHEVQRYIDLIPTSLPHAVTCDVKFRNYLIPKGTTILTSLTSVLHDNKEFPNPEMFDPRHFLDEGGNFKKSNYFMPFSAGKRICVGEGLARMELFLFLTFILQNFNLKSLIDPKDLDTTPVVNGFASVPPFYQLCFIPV
# Canis familiaris = test: Liver blood flow in Beagle dog at 3 mg/kg, po and 1 mg/kg, iv; type: ADME, organism-based, Canis lupus familiaris; conditions: in vivo; in short: as §1
# Rattus norvegicus = test: Liver blood flow in CD rat at 3 mg/kg, po and 1 mg/kg, iv; type: ADME, organism-based; conditions: in vivo; in short: as §2
# Cavia porcellus [13] = test: Antiallergic rhinitis activity in conscious guinea pig assessed as duration of inhibition of histamine-induced nasal congestion at 0.1 to 1 mg/ml administered intranasally; type: functional
# [14] = Oral bioavailability in CD rat at 3 mg/kg; type: ADME, organism-based; conditions: in vivo; in short: as §2
# [15] = Half life in CD rat at 3 mg/kg, po and 1 mg/kg, iv; type: ADME, organism-based; conditions: in vivo; in short: as §2
# [16] = Volume of distribution at steady state in CD rat at 3 mg/kg, po and 1 mg/kg, iv; type: ADME, organism-based; conditions: in vivo, read-out: Vdss; in short: as §2
# [17] = target: T4, Voltage-gated inwardly rectifying potassium channel KCNH2; test: Inhibition of human ERG by patch clamp assay
# Liver microsomes [18] = test: Metabolic stability in rat liver microsomes; type: ADME, Microsome
# Liver microsomes [19] = test: Metabolic stability in human liver microsomes; type: ADME, Microsome
# [20] = Oral bioavailability in Beagle dog at 3 mg/kg; type: ADME, organism-based, Canis lupus familiaris; conditions: in vivo; in short: as §1
# Cavia porcellus [21] = test: Antiallergic rhinitis activity in conscious guinea pig assessed as duration of inhibition of histamine-induced nasal congestion at 1 mg/ml administered intranasally; type: functional
# [22] = Oral bioavailability in Beagle dog at 2 mg/kg; type: ADME, organism-based, Canis lupus familiaris; conditions: in vivo
# [23] = Clearance in Beagle dog at 2 mg/kg, po and 1 mg/kg, iv; type: ADME, organism-based, Canis lupus familiaris; conditions: in vivo
# [24] = Half life in Beagle dog at 2 mg/kg, po and 1 mg/kg, iv; type: ADME, organism-based, Canis lupus familiaris; conditions: in vivo
# [25] = Volume of distribution at steady state in Beagle dog at 2 mg/kg, po and 1 mg/kg, iv; type: ADME, organism-based, Canis lupus familiaris; conditions: in vivo, read-out: Vdss
# [26] = Bioavailability in intranasally dosed human; type: ADME, organism-based; conditions: in vivo, inhaled or intranasal
# [27] = Lipophilicity, log D of the compound; type: physicochemical; conditions: octanol/water; read-out: logD
# [28] = Solubility of the compound in phosphate buffered saline at pH 5; type: physicochemical
compound,measurement,setting,value
O=c1c2ccccc2c(Cc2ccc(O)cc2)nn1C[C@H]1CCCN1CCCCc1ccc(OCCCN2CCCCCC2)cc1,inhibition,Histamine H1 receptor [1],Active
same,Ki,[2],100 nM
same,Ki,Histamine H3 receptor,0.398 nM
same,Ki,[3],126 nM
same,Ki,Histamine H1 receptor [4],12.6 nM
same,Kb,Histamine H1 receptor [5],3.98 nM
O=c1c2ccccc2c(Cc2ccc(Cl)cc2)nn1C[C@H]1CCCN1CCCCc1ccc(OCCCN2CCCCCC2)cc1 [GSK-1004723],IC50,Histamine H4 receptor,10 µM
same,clearance,[6],27 mL/min/kg
same,Stability,Liver,Stable
same,Kp,[7],0.6
same,Ki,[2],39.8 nM
same,IC50,Cytochrome P450 2C9,> 3 µM
same,IC50,Cytochrome P450 3A4,300 nM
same,IC50,[8],50.1 nM
same,IC50,Histamine H2 receptor,10 µM
same,clearance,[9],30 mL/min/kg
same,Stability,Hepatocyte,Unstable
same,half-life,[10],564 min
same,Vd,[11],22 L/kg
same,dose excreted at 24 h,[12],< 1%
same,Activity,Heart,Non-toxic
same,Ki,[3],31.6 nM
same,IC50,Cytochrome P450 1A2,> 3 µM
same,IC50,Cytochrome P450 2D6,40 nM
same,IC50,Cytochrome P450 2C19,> 3 µM
same,LBF,Canis familiaris,87%
same,LBF,Rattus norvegicus,35%
same,Time,Cavia porcellus [13],72 h
same,bioavailability,[14],4%
same,half-life,[15],132 min
same,Vd,[16],3.9 L/kg
same,inhibition (INH),[17],Active
same,Ki,Histamine H1 receptor [4],10 nM
same,Stability,Liver microsomes [18],Stable
same,Kb,Histamine H1 receptor [5],0.794 nM
same,Stability,Liver microsomes [19],Stable
same,bioavailability,[20],19%
CN1CCCC(n2nc(Cc3ccc(Cl)cc3)c3ccccc3c2=O)CC1 (racemic) [AZELASTINE],Kp,[7],7.5
same,Time,Cavia porcellus [21],<24 h
same,bioavailability,[22],46%
same,clearance,[23],22 mL/min/kg
same,Ki,[2],50.1 nM
same,half-life,[24],192 min
same,Vd,[25],4.9 L/kg
same,clearance,[9],35 mL/min/kg
same,Ki,Histamine H3 receptor,158 nM
same,Ki,[3],50.1 nM
same,IC50,Cytochrome P450 2D6,1000 nM
same,LBF,Rattus norvegicus,41%
same,bioavailability,[14],7%
same,half-life,[15],60 min
same,Vd,[16],1.8 L/kg
same,bioavailability,[26],40%
Cl.Cl.Cl.O=c1c2ccccc2c(Cc2ccc(Cl)cc2)nn1C[C@H]1CCCN1CCCCc1ccc(OCCCN2CCCCCC2)cc1,logD,[27],2.86
same,solubility,[28],> 11 µg/mL

# From ChEMBL document CHEMBL1764974, “The discovery of phthalazinone-based human H1 and H3 single-ligand antagonists suitable for intranasal administration for the treatment of allergic rhinitis” (J Med Chem, 2011)
